Experimental data from different studies.
Lines come from different studies, so protocols differ.
Target: Tyrosine-protein kinase SYK (SYK, Homo sapiens, UniProt P43405)

SMILES | assay | setting | measurement | result
C1=C/COCc2cc(ccc2OCCN2CCCC2)Nc2nccc(n2)-c2cccc(c2)COC/1 | cell-free assay | 0.1 µM | remaining signal | 87%
Cc1ccc(NC(=O)c2ccnc(C(F)(F)F)c2)cc1-c1cc(OCCO)nc(N2CCOCC2)c1 | binding, competition with immobilised ligand | 1 µM | remaining binding | 100%
CC#CC(=O)N1CCC[C@H]1c1nc(-c2ccc(C(=O)Nc3ccccn3)cc2)c2c(N)nccn12 | enzyme activity, inhibitor | 1 µM | inhibition | 0%
CCCCC(=O)Nc1ccc(-c2ccc3ncn(CCC)c(=O)c3c2)cn1 | binding, competition with immobilised ligand | 0.5 µM | remaining binding | 90%
CO[C@@H]1[C@H](N(C)C(=O)c2ccccc2)C[C@H]2O[C@]1(C)n1c3ccccc3c3c4c(c5c6ccccc6n2c5c31)C(=O)NC4 | enzyme activity, inhibitor | 1 µM | inhibition | 96%
C[C@H]1CC[C@H](n2c3cnccc3c3cnc(Nc4ccc5c(n4)CCN(C(=O)CO)C5)nc32)CC1 | cell-free assay, competition with immobilised ligand | 1 µM | remaining binding | 100%
COc1ccc2oc(-c3ccc4nc(N)oc4c3)c/c(=N\c3ccccc3NC(=O)CCN)c2c1 | binding | 1 µM | remaining binding | 96%
CC(C)S(=O)(=O)c1ccc2nccc(Nc3ccc4sc(C5CCCC5)nc4c3)c2c1 | enzyme activity, inhibitor | 1 µM | activity vs control | 104%
